Laboratory results as given in paper PMC7668563 (International journal of molecular biology (Edmond, Okla.), 2020).

Legend:
[1] = target: T1, apo-human transferrin (apo-hTf) (Homo sapiens, UniProt P02787); test: UV-Vis absorbance titration of apo-hTf; type: binding
[2] = target: T1, apo-human transferrin (apo-hTf); test: Far-UV circular dichroism titration of apo-hTf, secondary structure content
In short: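 Apo-hTf (4.0×10−7 mol L−1) in 2 mM Tris-HCl pH 7.4 was titrated with a 1.0×10−3 mol L−1 stock of test compound in Tris-HCl/2% DMSO, to final 0–2.4×10−6 mol L−1. Far-UV CD was recorded from 190–250 nm under nitrogen in a 1.0 cm cell: six scans at 100 nm/min. Baseline was buffer ± DMSO at room temperature. α-Helix was derived from MRE at 208 nm; β-sheet and random coil by the CD-RRG method.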

[3] = target: T1, apo-human transferrin (apo-hTf); test: Fluorescence resonance energy transfer; type: binding
In short: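 Emission spectrum of 1.0×10−5 mol L−1 apo-hTf and absorption spectrum of 1.0×10−5 mol L−1 test compound were recorded in 20 mM Tris-HCl pH 7.4 at room temperature, 260–450 nm, and their spectral overlap determined. E was calculated from apo-hTf fluorescence without and with equimolar test compound. R0 and donor–acceptor distance r came from Förster equations.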

[4] = tested on: human colorectal adenocarcinoma cell line, HT-29; test: MTT cell viability assay on HT-29, 72 h exposure; type: cell-based; conditions: read-out: IC50 (±SD), HT-29, HT-29, 72 h of exposure
In short: (§1)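 HT-29 was grown in McCoy's 5A with 10% FBS. MCF-7 was grown in MEM with 10% FBS and 0.01 mg/mL insulin. Both were kept at 37°C, 5% CO2, trypsinized at 70–80% confluency and seeded at 1.5×10^4 cells/well for 24 h. Cells were then exposed for 72 h to test compound in 5% DMSO/95% medium, with DMSO-medium controls. MTT was added as a 2.67 mg/mL solution for 2 h. Formazan was dissolved in 10% Triton X-100/isopropanol and read at A570 minus A620. IC50 came from a sigmoidal fit of viability vs log concentration, eight replicas, triplicate, ±SD.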

[5] = target: T1, apo-human transferrin (apo-hTf); test: Fluorescence quenching of apo-hTf; type: binding; conditions: for biomolecular quenching rate constant kq: kq=Ksv/τ0; for Stern-Volmer quenching constant Ksv / number of binding sites n: pH 7.4; for quenching association constant Ka: pH 7.4, modified Stern-Volmer
In short: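 Intrinsic fluorescence of apo-hTf in Tris-HCl pH 7.4 was titrated with test compound (Tris-HCl/2% DMSO). Conditions: excitation 280 nm, emission 290–500 nm, slits 10/5 nm, 1.0 cm quartz cell, at 296, 303, 310 and 317 K, triplicate titrations. Intensities were corrected for inner filter effect using absorbances at excitation and emission wavelengths. Ksv came from Stern-Volmer plots of F0/F vs [Q]; kq = Ksv/τ0 (τ0 ~1.0×10−8); Ka and n came from the modified Stern-Volmer equation.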

[6] = target: T1, apo-human transferrin (apo-hTf); test: Thermodynamic parameters of apo-hTf complex formation; type: binding
In short: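 Ksv values were obtained from apo-hTf fluorescence quenching at pH 7.4 at 296, 303, 310 and 317 K. ΔH°, ΔS° and ΔG° were derived from linear regression of ln(Ksv) vs 1/T (Van't Hoff equation).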

[7] = tested on: human breast adenocarcinoma cell line, MCF-7; test: MTT cell viability assay on MCF-7, 72 h exposure; type: cell-based; conditions: MCF-7, 72 h of exposure
In short: as §1

T1 sequence (P02787 20-698): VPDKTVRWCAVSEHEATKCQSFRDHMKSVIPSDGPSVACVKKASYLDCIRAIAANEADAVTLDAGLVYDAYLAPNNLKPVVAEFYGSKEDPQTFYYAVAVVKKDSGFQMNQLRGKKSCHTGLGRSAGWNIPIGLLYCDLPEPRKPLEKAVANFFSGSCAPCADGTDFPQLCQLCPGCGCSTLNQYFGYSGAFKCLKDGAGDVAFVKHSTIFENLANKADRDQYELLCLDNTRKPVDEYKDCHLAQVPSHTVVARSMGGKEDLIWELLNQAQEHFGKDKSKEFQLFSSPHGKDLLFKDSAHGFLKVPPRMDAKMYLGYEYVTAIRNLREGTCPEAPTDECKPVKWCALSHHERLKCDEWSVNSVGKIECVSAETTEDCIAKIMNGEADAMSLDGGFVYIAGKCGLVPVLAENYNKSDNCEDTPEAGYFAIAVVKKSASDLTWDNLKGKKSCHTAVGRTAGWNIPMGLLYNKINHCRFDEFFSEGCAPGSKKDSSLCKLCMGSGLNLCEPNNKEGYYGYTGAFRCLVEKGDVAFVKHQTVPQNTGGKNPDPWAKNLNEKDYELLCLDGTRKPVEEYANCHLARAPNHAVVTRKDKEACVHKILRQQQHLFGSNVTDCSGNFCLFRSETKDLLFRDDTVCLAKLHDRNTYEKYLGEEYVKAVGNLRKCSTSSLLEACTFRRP

[Cl-].[Cl-].[Hf+4].c1cc[cH-]c1.c1cc[cH-]c1 [Cp2HfCl2]
Ka at 280 nm ([1]; absorbance at 280 nm): 2110 M⁻¹ | Association constants, Ka, 280 nm ([1]; absorbance of apo-hTf at 280 nm, pH 7.4): 2.11 10^3 M^−1 | other secondary structure content of apo-hTf ([2]; compound concentration 0.4 (M)): 19.1% | random coil content of apo-hTf ([2]; compound concentration 0.4 (M)): 33.7% | α-helix content of apo-hTf ([2]; compound concentration 0.4 (M)): 29.7% | β-sheet content of apo-hTf ([2]; compound concentration 0.4 (M)): 17.5% | other secondary structure content of apo-hTf ([2]; compound concentration 0.8 (M)): 19.1% | random coil content of apo-hTf ([2]; compound concentration 0.8 (M)): 33.8% | α-helix content of apo-hTf ([2]; compound concentration 0.8 (M)): 29.5% | β-sheet content of apo-hTf ([2]; compound concentration 0.8 (M)): 17.6% | other secondary structure content of apo-hTf ([2]; compound concentration 1.2 (M)): 19.2% | random coil content of apo-hTf ([2]; compound concentration 1.2 (M)): 33.8% | α-helix content of apo-hTf ([2]; compound concentration 1.2 (M)): 29.3% | β-sheet content of apo-hTf ([2]; compound concentration 1.2 (M)): 17.7% | other secondary structure content of apo-hTf ([2]; compound concentration 1.6 (M)): 19.1% | random coil content of apo-hTf ([2]; compound concentration 1.6 (M)): 34% | α-helix content of apo-hTf ([2]; compound concentration 1.6 (M)): 29.1% | β-sheet content of apo-hTf ([2]; compound concentration 1.6 (M)): 17.8% | other secondary structure content of apo-hTf ([2]; compound concentration 2 (M)): 19.1% | random coil content of apo-hTf ([2]; compound concentration 2 (M)): 34% | α-helix content of apo-hTf ([2]; compound concentration 2 (M)): 29% | β-sheet content of apo-hTf ([2]; compound concentration 2 (M)): 17.9% | other secondary structure content of apo-hTf ([2]; compound concentration 2.4 (M)): 19.2% | random coil content of apo-hTf ([2]; compound concentration 2.4 (M)): 34.1% | α-helix content of apo-hTf ([2]; compound concentration 2.4 (M)): 28.7% | β-sheet content of apo-hTf ([2]; compound concentration 2.4 (M)): 18% | Förster critical energy transfer distance R0 ([3]; k^2=2/3, n=1.336, ØD=0.118): 6.91 nm | binding distance r (donor-acceptor) ([3]; k^2=2/3, n=1.336, ØD=0.118): 9.47 nm | efficiency of energy transfer E ([3]; room temperature, 1.0×10^−5 mol L^−1 each): 0.131 | IC50 [4]: 564 µM | biomolecular quenching rate constant kq ([5]; 296 K): 1.97e+11 M⁻¹ s⁻¹ | Stern-Volmer quenching constant Ksv ([5]; 296 K): 1970 M⁻¹ | number of binding sites n ([5]; 296 K): 1.15 | quenching association constant Ka ([5]; 296 K): 8900 M⁻¹ | biomolecular quenching rate constant kq ([5]; 303 K): 1.57e+11 M⁻¹ s⁻¹ | Stern-Volmer quenching constant Ksv ([5]; 303 K): 1570 M⁻¹ | number of binding sites n ([5]; 303 K): 1.17 | quenching association constant Ka ([5]; 303 K): 8100 M⁻¹ | biomolecular quenching rate constant kq ([5]; 310 K): 1.36e+11 M⁻¹ s⁻¹ | Stern-Volmer quenching constant Ksv ([5]; 310 K): 1360 M⁻¹ | number of binding sites n ([5]; 310 K): 1.18 | quenching association constant Ka ([5]; 310 K): 7500 M⁻¹ | biomolecular quenching rate constant kq ([5]; 317 K): 1.24e+11 M⁻¹ s⁻¹ | Stern-Volmer quenching constant Ksv ([5]; 317 K): 1240 M⁻¹ | number of binding sites n ([5]; 317 K): 1.19 | quenching association constant Ka ([5]; 317 K): 7000 M⁻¹ | ∆G° ([6]; 296 K): -4.443 kcal/mol | ∆G° ([6]; 303 K): -4.45 kcal/mol | ∆G° ([6]; 310 K): -4.46 kcal/mol | ∆G° ([6]; 317 K): -4.469 kcal/mol | ∆H° ([6]; pH 7.4, from Ksv at 296-317 K): -4.08 kcal/mol | ∆S° ([6]; pH 7.4, from Ksv at 296-317 K): 5.13 J/mol K | IC50 (±SD), MCF-7 [7]: proliferative activity | IC50 (±SD), MCF-7 ([7]; listed as Cp^2HfCl^2): Proliferative
